# Published values pooled from the literature.
# Lines come from different studies, so protocols differ.
# CYP2A6: Cytochrome P450 2A6 (CYP2A6, Homo sapiens, UniProt P11509)
# Slc6a4: Sodium-dependent serotonin transporter (Slc6a4, Rattus norvegicus, UniProt P31652)
# BRD4 BD1: Bromodomain-containing protein 4, BD1 (BRD4, Homo sapiens, UniProt O60885)
# OPRM1: Mu-type opioid receptor (OPRM1, Homo sapiens, UniProt P35372)
# HTR1D: 5-hydroxytryptamine receptor 1D (HTR1D, Homo sapiens, UniProt P28221)
Structure (SMILES),target,test,setting,endpoint,value
C#Cc1ccc2oc(-c3ccccc3)cc(=O)c2c1,CYP2A6,"enzyme activity, inhibitor","6 min, pH 7.6",Ki,> 25 µM
CNC(=O)[C@@]12C[C@@H]1[C@@H](n1cnc3c(NC)nc(C#C[c-]4cccc4)nc31)[C@H](O)[C@@H]2O.[Fe+2].c1cc[cH-]c1,"Adenosine receptor A3 (Mus musculus, UniProt Q61618)","ligand displacement, radioligand",cell membranes,Ki,0.00546 µM
CN1CCN(Cc2cccc(Oc3ccccc3)c2)CC1,Slc6a4,"ligand displacement, radioligand",,Ki,> 20 µM
C#Cc1ccc2cc(-c3ccccc3)c(=O)oc2c1,CYP2A6,"enzyme activity, inhibitor","6 min, pH 7.6",Ki,> 25 µM
Oc1ccc(-c2nc(-c3ccncc3)c(-c3ccc(F)cc3)[nH]2)cc1,BRD4 BD1,"binding, ITC",,Kd,3.42 µM
Cc1c(C(=O)NN2CCOCC2)nn(-c2ccc(Cl)cc2Cl)c1-c1ccc(I)cc1,OPRM1,"ligand displacement, radioligand",cell membranes,Ki,2.14 µM
Cc1cc(N)nc(CCc2cccc([C@@H](N)Cc3cc(C)cc(N)n3)c2)c1,"Nitric oxide synthase 1 (Nos1, Rattus norvegicus, UniProt P29476)","enzyme activity, inhibitor",,Ki,~0.1 µM
C#Cc1cccc2oc(-c3ccccc3)cc(=O)c12,CYP2A6,"enzyme activity, inhibitor","6 min, pH 7.6",Ki,> 25 µM
CCCCN1CCC(COC(=O)c2ccc(N)c(OCF)c2)CC1,OPRM1,"cell-free assay, radioligand",,Ki,> 10 µM
CC1=CC(=O)CC(C)(C)[C@@]1(O)/C=C/C(C)=C\C(=O)O,"PYL1 (Arabidopsis thaliana, UniProt Q8VZS8)","binding, MST",,Kd,63.7 µM
Cc1occc(=S)c1O,"Carbonic anhydrase 15 (Mus musculus, UniProt Q99N23)","enzyme activity, inhibitor, stopped-flow",,Ki,3.1 µM
Nc1nc2c(ncn2[C@@H]2O[C@H](COP(=O)(O)OP(=O)(O)O)[C@@H](OP(=O)(O)OP(=O)(O)O)[C@H]2O)c(=O)[nH]1,"mpl (Escherichia coli, UniProt P37773)","binding, ITC",,Kd,752 µM
O[C@H]1[C@H](n2cnc3c(NC(C4CCCCC4)C4CCCCC4)nc(Cl)nc32)[C@H]2C[C@@]2(CF)[C@H]1O,HTR1D,"cell-free assay, radioligand",,Ki,1.99 µM
C#Cc1ccc2c(=O)cc(-c3ccccc3)oc2c1,CYP2A6,"enzyme activity, inhibitor","6 min, pH 7.6",Ki,> 25 µM
O=C1c2ccccc2CCN1CCCCN1CCN(c2cccc(Cl)c2Cl)CC1,HTR1D,"ligand displacement, radioligand",,Ki,> 10 µM
CN(C)c1ccc(C(CNC(=O)c2ccc(Br)cc2)N(C)C)cc1 (centres unmarked),Slc6a4,"ligand displacement, radioligand",,Ki,0.305 µM
Cc1cc2c(NC(=O)c3cccc(C(=O)O)c3)cccc2nn1,BRD4 BD1,"binding, competition with immobilised ligand",,Kd,41 µM
